ChEMBL document CHEMBL1149737, “Brominated polyacetylenic acids from the marine sponge Xestospongia muta: inhibitors of HIV protease” (J Nat Prod, 1992)
Activity calls are given as the source filed them. The calls are words filed in the database; no cut-off is given here.

Legend:
Protease = Protease (Human immunodeficiency virus 1, UniProt Q9YQ12); experiment: Inhibition of HIV1 protease-mediated proteolysis of rabbit muscle lactate dehydrogenase by spectrophotometry; format: single protein
Outline: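 Purified HIV-1 protease (0.8 µg) with rabbit muscle LDH (0.5–2 mg/ml) in 80 mM Na acetate pH 4.7, 1 mM EDTA, 1 mM DTT, 0.2 M NaCl, 37°, 10–60 min. Aliquots were diluted into 0.1 M K phosphate pH 7.0, 30 min RT. Residual LDH was read as NADH loss at 340 nm (7.6 mM pyruvate, 0.2 mM NADH, 37°) from initial slopes. Controls lacked protease.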

[1] = molecular target: T1, ATP-citrate synthase (Rattus norvegicus) (UniProt P16638); experiment: Inhibition of rat ATP citrate lyase at 100 ug/ml
T1 sequence (whole entry): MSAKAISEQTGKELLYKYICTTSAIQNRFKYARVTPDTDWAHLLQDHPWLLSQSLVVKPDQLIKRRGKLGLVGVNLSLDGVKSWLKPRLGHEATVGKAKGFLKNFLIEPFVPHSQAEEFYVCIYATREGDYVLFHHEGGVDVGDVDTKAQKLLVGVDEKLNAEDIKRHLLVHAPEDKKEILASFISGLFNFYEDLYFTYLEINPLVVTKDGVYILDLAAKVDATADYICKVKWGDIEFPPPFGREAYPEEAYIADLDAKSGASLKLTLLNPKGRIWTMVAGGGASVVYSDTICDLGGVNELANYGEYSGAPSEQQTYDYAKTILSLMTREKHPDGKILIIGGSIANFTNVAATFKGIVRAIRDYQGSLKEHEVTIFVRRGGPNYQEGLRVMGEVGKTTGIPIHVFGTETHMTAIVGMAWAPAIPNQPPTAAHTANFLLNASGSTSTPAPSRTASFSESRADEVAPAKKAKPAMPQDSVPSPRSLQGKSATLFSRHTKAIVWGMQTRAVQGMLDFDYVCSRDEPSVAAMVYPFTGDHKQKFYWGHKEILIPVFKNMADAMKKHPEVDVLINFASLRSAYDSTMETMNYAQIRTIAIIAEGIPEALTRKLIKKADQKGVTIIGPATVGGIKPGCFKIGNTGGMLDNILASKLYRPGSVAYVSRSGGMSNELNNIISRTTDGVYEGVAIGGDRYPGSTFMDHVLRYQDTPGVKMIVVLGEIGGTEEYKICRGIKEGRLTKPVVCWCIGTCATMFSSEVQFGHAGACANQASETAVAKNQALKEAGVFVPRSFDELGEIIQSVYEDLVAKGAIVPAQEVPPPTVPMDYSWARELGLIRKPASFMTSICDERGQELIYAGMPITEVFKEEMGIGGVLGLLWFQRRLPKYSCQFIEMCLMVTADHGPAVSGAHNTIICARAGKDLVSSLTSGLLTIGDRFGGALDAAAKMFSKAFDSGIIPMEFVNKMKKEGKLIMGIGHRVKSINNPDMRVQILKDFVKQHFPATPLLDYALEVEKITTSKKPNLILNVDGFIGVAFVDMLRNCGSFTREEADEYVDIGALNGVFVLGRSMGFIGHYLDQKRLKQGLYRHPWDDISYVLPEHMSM

Sus scrofa = organism: Sus scrofa; experiment: Inhibition of pig malic dehydrogenase at 100 ug/ml
MOLT-4 = experiment: Cytotoxicity against human MOLT4 cells; format: functional, cell-based

Sequence of Protease (Q9YQ12 whole entry): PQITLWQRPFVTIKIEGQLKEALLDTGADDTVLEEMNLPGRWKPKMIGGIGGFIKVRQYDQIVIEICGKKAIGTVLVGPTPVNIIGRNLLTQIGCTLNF

Row | SMILES | IC50 (Protease) [µM] | Activity [1] | Activity (Sus scrofa) | Activity (MOLT-4)
1 | COC(=O)CCCC#CC#C/C=C/CCCCCC/C=C/Br | 10 | inactive | inactive | Active
2 | O=C(O)CCCC#CC#C/C=C/CCCCCC/C=C/Br | 12 | inactive | inactive | Active
3 | O=C(O)CCCC#CC#C/C=C/CCCCC#C/C=C/Br | 8 | inactive | inactive | Active
4 | O=C(O)CCCC#C/C=C/CCCC/C=C/C#C/C=C/Br | 10 | inactive | inactive | Active

The next molecules have a lower IC50 (Protease) than those just listed; values first:

Row | IC50 (Protease) [µM] | Activity [1] | Activity (Sus scrofa) | SMILES | Activity (MOLT-4)
5 | 7 | inactive | inactive | O=C(O)CCCC#CC#C/C=C/CCCC/C=C/C#CBr | Active
6 | 6 | inactive | inactive | O=C(O)CCCC#CC#C/C=C/CC/C=C/C#C/C=C/Br | Active
